{"source": "ChEMBL document CHEMBL5705892", "about": "“MK-2206, an allosteric Akt inhibitor, enhances antitumor efficacy by standard chemotherapeutic agents or molecular targeted drugs in vitro and in vivo” (Mol Cancer Ther, 2010)", "key": {"NCI-H23": {"test_system": "NCI-H23", "experiment": "Antiproliferative activity against human NCI-H23 cells assessed as reduction in cell proliferation measured after 72 hrs by celltiter-glo assay", "type": "functional, cell-based", "conditions": "NCI-H23, 72 h", "summary_of_the_method": "(§1)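 Cells in RPMI 1640 with 10% heat-inactivated FBS at 37°C and 5% CO₂ were seeded at 2 to 3 × 10³ per well. […] Growth was read as cellular ATP by CellTiter-Glo.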"}, "NCI-H460 [1]": {"test_system": "NCI-H460", "experiment": "Antiproliferative activity against human NCI-H460 cells assessed as reduction in cell proliferation measured after 72 hrs by celltiter-glo assay", "type": "functional, cell-based", "conditions": "NCI-H460, 72 h"}, "MDA-MB-468": {"test_system": "MDA-MB-468", "experiment": "Antiproliferative activity against human MDA-MB-468 cells assessed as reduction in cell proliferation measured after 72 hrs by celltiter-glo assay", "type": "functional, cell-based", "conditions": "MDA-MB-468, 72 h", "summary_of_the_method": "as §1"}, "NCI-H292 [2]": {"test_system": "NCI-H292", "experiment": "Synergistic antiproliferative activity against human NCI-H292 cells assessed as combination index at ED75 measured after 72 hrs in presence of erlotinib by celltiter-glo assay", "type": "functional"}, "NCI-H358": {"test_system": "NCI-H358", "experiment": "Synergistic antiproliferative activity against human NCI-H358 cells assessed as combination index at ED75 measured after 72 hrs in presence of erlotinib by celltiter-glo assay", "type": "functional"}, "NCI-H292 [3]": {"test_system": "NCI-H292", "experiment": "Induction of apoptosis in human NCI-H292 cells assessed as increase in caspase-3/7 activity measured after 48 hrs in presence of erlotinib by caspase-glo 3/7 assay", "type": "functional, cell-based", "conditions": "dose <= 3.0 µmol/L", "summary_of_the_method": "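Caspase-3/7 activity was measured by Caspase-Glo 3/7 and expressed as fold over DMSO vehicle control. The experiment was done twice.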"}, "SK-OV-3 [4]": {"test_system": "SK-OV-3", "experiment": "Synergistic antiproliferative activity against lapatinib pretreated human SK-OV-3 cells assessed as combination index at ED50 measured after 72 hrs by celltiter-glo assay", "type": "functional"}, "SK-OV-3 [5]": {"test_system": "SK-OV-3", "experiment": "Synergistic antiproliferative activity against human SK-OV-3 cells assessed as combination index at ED50 measured after 96 hrs in presence of lapatinib by celltiter-glo assay", "type": "functional"}, "NCI-N87 [6]": {"test_system": "NCI-N87", "experiment": "Synergistic antiproliferative activity against human NCI-N87 cells assessed as combination index at ED75 measured after 96 hrs in presence of lapatinib by celltiter-glo assay", "type": "functional"}, "NCI-N87 [7]": {"test_system": "NCI-N87", "experiment": "Synergistic antiproliferative activity against human NCI-N87 cells assessed as combination index at ED90 measured after 96 hrs in presence of lapatinib by celltiter-glo assay", "type": "functional"}, "[8]": {"experiment": "Toxicity in human PC-3 cells xenografted CD1 nude mouse assessed as body weight loss at 120 mg/kg, po administered 3 times per week for 2 weeks measured on day 15", "type": "organism-based", "conditions": "in vivo, 360 h, time 15 day", "summary_of_the_method": "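Male CD1-nude mice with s.c. PC-3 tumours (50% Matrigel/50% PBS, left flank), randomized at mean 0.2 cm³, n=5/group, treated from 25 d post-implant. Body weight monitored versus vehicle-only controls.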"}, "A2780 [9]": {"test_system": "A2780", "experiment": "Synergistic antiproliferative activity against human A2780 cells assessed as combination index at ED75 measured after 72 hrs in presence of gemcitabine by celltiter-glo assay", "type": "functional", "summary_of_the_method": "(§2)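 Cells were seeded at 2–3 × 10³ per well in RPMI 1640 with 10% FBS. At 24 h, MK-2206 and the partner drug were added simultaneously at constant concentration ratios spanning each agent's IC₅₀, for 72 h. Growth was read as cellular ATP by CellTiter-Glo. CI was taken from median-effect plots of each agent alone and in combination (Chou–Talalay), at ED₅₀, ED₇₅ and ED₉₀.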"}, "A2780 [10]": {"test_system": "A2780", "experiment": "Synergistic antiproliferative activity against human A2780 cells assessed as combination index at ED90 measured after 72 hrs in presence of doxorubicin by celltiter-glo assay", "type": "functional", "summary_of_the_method": "as §2"}, "NCI-H460 [11]": {"test_system": "NCI-H460", "experiment": "Induction of apoptosis in human NCI-H460 cells assessed as fold induction of capsase-3/7 activity measured after 24 to 48 hrs in presence of carboplatin by caspase-glo 3/7 assay", "type": "functional", "conditions": "time 24-48 hrs"}, "[12]": {"molecular_target": "RAC-alpha serine/threonine-protein kinase (Homo sapiens) (UniProt P31749)", "sequence (P31749 whole entry)": "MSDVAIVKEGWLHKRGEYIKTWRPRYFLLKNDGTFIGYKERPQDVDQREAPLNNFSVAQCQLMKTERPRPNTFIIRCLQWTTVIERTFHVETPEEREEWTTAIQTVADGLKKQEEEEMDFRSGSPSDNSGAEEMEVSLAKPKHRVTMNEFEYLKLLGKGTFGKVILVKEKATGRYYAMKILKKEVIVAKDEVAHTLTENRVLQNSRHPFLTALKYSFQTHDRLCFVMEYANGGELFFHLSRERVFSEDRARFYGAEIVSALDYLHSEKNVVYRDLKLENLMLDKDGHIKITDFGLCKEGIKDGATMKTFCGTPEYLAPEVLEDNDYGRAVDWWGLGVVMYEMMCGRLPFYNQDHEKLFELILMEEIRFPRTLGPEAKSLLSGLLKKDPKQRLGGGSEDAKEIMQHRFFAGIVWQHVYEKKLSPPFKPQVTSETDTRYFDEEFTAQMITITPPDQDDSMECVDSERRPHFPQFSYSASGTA", "experiment": "Inhibition of AKT phosphorylation at S473 residue in human NCI-H661 cells at 3 umol/L measured after 4 to 24 hrs in presence of carboplatin by MSD assay", "conditions": "time 4-24 hrs"}}, "note": "The source made the active and inactive calls. The calls are words filed in the database; no cut-off is given here."}
{"smiles": "Cl.NC1(c2ccc(-c3nc4ccn5c(=O)[nH]nc5c4cc3-c3ccccc3)cc2)CCC1", "values": [{"measurement": "IC50", "setting": "NCI-H23", "value": 14.1, "unit": "µM"}, {"measurement": "IC50", "setting": "NCI-H460 [1]", "value": 3.4, "unit": "µM"}, {"measurement": "IC50", "setting": "MDA-MB-468", "value": 2.6, "unit": "µM"}, {"measurement": "CI75", "setting": "NCI-H292 [2]", "value": 0.31}, {"measurement": "CI75", "setting": "NCI-H358", "value": 0.19}, {"measurement": "Activity", "setting": "NCI-H292 [3]", "value": "Dose-Dependent Effect"}, {"measurement": "CI50", "setting": "SK-OV-3 [4]", "value": 0.18}, {"measurement": "CI50", "setting": "SK-OV-3 [5]", "value": 0.18}, {"measurement": "CI75", "setting": "NCI-N87 [6]", "value": 0.18}, {"measurement": "CI90", "setting": "NCI-N87 [7]", "value": 0.18}, {"measurement": "Activity", "setting": "[8]", "value": "Non-Toxic"}, {"measurement": "CI75", "setting": "A2780 [9]", "value": 0.43}, {"measurement": "CI90", "setting": "A2780 [10]", "value": 0.27}, {"measurement": "fold change (FC)", "setting": "NCI-H460 [11]", "value": 1.4}, {"measurement": "inhibition", "setting": "[12]", "value": "Active"}]}
